The record followed here is ChEMBL document CHEMBL5131524, “Design and Synthesis of Tranylcypromine-Derived LSD1 Inhibitors with Improved hERG and Microsomal Stability Profiles” (ACS Med Chem Lett, 2022).

Series [1] has as its target T1, Amine oxidase [flavin-containing] A (Homo sapiens, UniProt P21397).
T1 sequence (P21397 whole entry): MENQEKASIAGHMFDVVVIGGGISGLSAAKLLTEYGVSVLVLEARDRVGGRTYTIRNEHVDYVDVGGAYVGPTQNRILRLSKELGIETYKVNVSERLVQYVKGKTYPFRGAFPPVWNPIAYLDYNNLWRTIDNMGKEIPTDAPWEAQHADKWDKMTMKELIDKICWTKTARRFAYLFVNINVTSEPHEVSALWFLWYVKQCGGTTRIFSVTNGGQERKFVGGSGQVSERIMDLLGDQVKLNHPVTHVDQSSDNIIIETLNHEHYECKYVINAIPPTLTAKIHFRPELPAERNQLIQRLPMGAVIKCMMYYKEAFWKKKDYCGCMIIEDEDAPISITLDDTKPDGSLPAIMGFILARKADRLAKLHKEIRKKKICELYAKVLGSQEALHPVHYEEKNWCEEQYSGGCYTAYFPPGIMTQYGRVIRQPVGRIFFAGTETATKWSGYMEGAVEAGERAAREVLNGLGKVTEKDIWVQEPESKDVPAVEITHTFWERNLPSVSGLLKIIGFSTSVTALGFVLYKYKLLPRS
The experiment in a line: Inhibition of MAO-A (unknown origin) using tyramine as substrate and measured after 10 mins by peroxidase-coupled reaction method.

Series [2] in a line: Metabolic stability in mouse liver microsomes assessed as compound remaining and measured after 60 mins in presence of beta-NADPH by liquid chromatography tandem mass spectrometry analysis. Format: ADME, Microsome. The conditions noted are these: read-out: Stability. In a few lines:
(§1)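 Percent of compound remaining after 60 min incubation with liver microsomes of each species (human, rat, mouse). Values are the mean of three independent experiments.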
A general note: Microsomes from liver hold many membrane-bound enzymes, among them those of drug oxidation.

For series [3], the target named is T2, Amine oxidase [flavin-containing] B (Homo sapiens, UniProt P27338).
T2 sequence (P27338 whole entry): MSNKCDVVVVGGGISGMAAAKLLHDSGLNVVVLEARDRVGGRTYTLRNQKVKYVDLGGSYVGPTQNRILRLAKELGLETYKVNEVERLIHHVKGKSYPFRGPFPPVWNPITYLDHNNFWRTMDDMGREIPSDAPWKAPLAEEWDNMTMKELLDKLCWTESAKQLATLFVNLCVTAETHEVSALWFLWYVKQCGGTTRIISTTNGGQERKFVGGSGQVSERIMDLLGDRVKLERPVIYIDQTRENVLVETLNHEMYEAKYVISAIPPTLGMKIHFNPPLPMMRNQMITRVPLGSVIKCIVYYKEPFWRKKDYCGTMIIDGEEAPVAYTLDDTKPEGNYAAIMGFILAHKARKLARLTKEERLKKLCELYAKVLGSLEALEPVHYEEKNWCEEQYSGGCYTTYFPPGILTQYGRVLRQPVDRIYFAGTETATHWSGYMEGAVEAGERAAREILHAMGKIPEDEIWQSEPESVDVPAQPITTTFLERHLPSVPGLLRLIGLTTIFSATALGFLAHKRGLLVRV
Kind of series: Inhibition of MAO-B (unknown origin) using tyramine as substrate and measured after 10 mins by peroxidase-coupled reaction method.

The nature of series [4]: Metabolic stability in rat liver microsomes assessed as compound remaining and measured after 60 mins in presence of beta-NADPH by liquid chromatography tandem mass spectrometry analysis. The class given is ADME, Microsome. The following applies: read-out: Stability. In a few lines: as §1
A short description of series [5]: Metabolic stability in human liver microsomes assessed as compound remaining and measured after 60 mins in presence of beta-NADPH by liquid chromatography tandem mass spectrometry analysis. Format: ADME, Microsome. The conditions noted are these: read-out: Stability. The gist of the method: as §1
The target in a further series is hERG (KCNH2) (Homo sapiens, UniProt Q12809). The experiment in a line: Inhibition of human ERG expressed in human HEK293 cells at 10 uM for 2 mins by whole-cell patch-clamp system. Format: toxicity, cell-based. The conditions noted are these: HEK293 cells expressing human ERG. The gist of the method: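 hERG inhibition was measured by automated patch clamp in HEK293 cells expressing hERG. Values are the mean of three independent experiments.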
hERG (KCNH2), sequence (Q12809 whole entry): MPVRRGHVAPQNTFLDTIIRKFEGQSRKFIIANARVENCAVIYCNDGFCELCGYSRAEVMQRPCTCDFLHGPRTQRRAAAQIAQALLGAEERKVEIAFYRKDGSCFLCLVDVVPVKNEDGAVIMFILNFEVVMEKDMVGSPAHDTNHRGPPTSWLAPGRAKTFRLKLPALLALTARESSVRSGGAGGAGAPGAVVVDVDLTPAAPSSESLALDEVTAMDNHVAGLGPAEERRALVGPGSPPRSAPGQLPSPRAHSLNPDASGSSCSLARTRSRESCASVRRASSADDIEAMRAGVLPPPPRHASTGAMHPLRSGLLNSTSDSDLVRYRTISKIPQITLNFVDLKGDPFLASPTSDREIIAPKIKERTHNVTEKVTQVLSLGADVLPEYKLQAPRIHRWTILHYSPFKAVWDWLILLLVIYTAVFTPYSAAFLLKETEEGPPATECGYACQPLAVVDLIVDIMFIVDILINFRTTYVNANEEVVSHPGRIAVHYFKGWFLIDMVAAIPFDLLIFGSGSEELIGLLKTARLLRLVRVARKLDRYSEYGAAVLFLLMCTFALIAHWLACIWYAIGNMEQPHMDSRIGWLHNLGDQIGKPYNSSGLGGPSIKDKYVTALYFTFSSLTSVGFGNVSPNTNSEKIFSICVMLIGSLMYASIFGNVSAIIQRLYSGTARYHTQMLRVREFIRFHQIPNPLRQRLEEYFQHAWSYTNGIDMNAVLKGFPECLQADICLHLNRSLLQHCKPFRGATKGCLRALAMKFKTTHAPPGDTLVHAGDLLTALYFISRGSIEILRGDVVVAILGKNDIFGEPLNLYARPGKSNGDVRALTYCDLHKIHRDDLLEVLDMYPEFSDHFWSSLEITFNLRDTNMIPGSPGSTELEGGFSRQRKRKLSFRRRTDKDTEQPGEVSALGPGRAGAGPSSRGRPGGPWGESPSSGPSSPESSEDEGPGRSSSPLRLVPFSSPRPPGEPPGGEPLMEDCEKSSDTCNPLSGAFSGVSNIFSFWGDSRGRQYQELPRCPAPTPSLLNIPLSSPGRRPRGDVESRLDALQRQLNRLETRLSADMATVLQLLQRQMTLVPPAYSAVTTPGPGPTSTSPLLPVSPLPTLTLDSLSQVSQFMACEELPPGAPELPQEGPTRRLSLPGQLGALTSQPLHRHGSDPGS

Series [6] is described as follows: Tmax in ICR mouse serum at 10 mg/kg, ip. The class given is ADME, organism-based. The gist of the method: (§2)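 Single intraperitoneal injection, 10 mg/5 mL per kilogram, to male ICR mice aged eight weeks (n = 3). Serum concentration–time profiles were measured, giving AUC0–∞ […], Cmax, Tmax and serum half-life.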
Series [7] can be described thus: AUC (0-infinity) in ICR mouse at 10 mg/kg, ip. The class given is ADME, organism-based. The arrangement: time infinity, dose 10 mg/kg, route ip. The following applies: in vivo. In a few lines: as §2
A short description of series [8]: Cmax in ICR mouse serum at 10 mg/kg, ip. The class given is ADME, organism-based. The arrangement: dose 10 mg/kg, route ip. In a few lines: as §2
The nature of series [9]: Half life in ICR mouse serum at 10 mg/kg, ip. The class given is ADME, organism-based. In a few lines: as §2

The term Ki denotes the equilibrium dissociation constant of an inhibitor or competing ligand from its target. A low value points to higher affinity. On to `O=C(CN[C@@H]1C[C@H]1c1cc(F)cc(F)c1OCc1cccnc1F)N1CCC2(CCNC2)CC1`, for which the Ki in series [1] and in series [3] was > 250 µM in each case. Besides, the remaining at 1 h in series [2] is 73%; in series [4], 55%; in series [5], 45%.
For orientation: inhibition means the drop in the measured response relative to a control, in per cent. Read a low inhibition as little suppression. As for `COCCN1CCN(C(=O)CNC2CC2c2cc(F)cc(F)c2OCc2cnn(C)c2)CC1` (configuration not stated), at hERG (KCNH2), the inhibition at 2 min, 10 µM is 14%.
Same read-out and setting: under `COCCN1CCN(C(=O)CNC2CC2c2cc(F)cc(F)c2OCc2ccccc2)CC1` (configuration not stated) stands 50%.
Same read-out and setting: under `COCCN1CCN(C(=O)CNC2CC2c2cc(F)cc(F)c2OCCc2ccc(F)cc2)CC1` (configuration not stated) stands > 100%.
For the compound `O=C(CNC1CC1c1cc(F)cc(F)c1OCc1cccnc1F)N1CCC(N2CC3CCC(C2)N3)CC1` (configuration not stated), the remaining at 1 h in series [2] is 25%; in series [4], 24%; in series [5] it was 0%. The same compound displayed an inhibition at 2 min, 10 µM on hERG (KCNH2) of 23%.
`COCCN1CCN(C(=O)CNC2CC2c2cc(F)cc(F)c2OCc2cc[nH]n2)CC1` (configuration not stated): the inhibition at 2 min, 10 µM against hERG (KCNH2) worked out at 8%.
Consider `O=C(CNC1CC1c1cc(F)cc(F)c1OCc1cccnc1F)N1CCC2(CCCN2)CC1` (configuration not stated), for which the remaining at 1 h in series [2] was 42%; in [4], 20%; in series [5], 41%. On hERG (KCNH2), this compound yielded an inhibition at 2 min, 10 µM of 62%.
`COCCN1CCN(C(=O)CNC2CC2c2cc(F)cc(F)c2OCc2cccnc2F)CC1` (configuration not stated) displayed an inhibition at 2 min, 10 µM against hERG (KCNH2) of 21%.
Take `O=C(CNC1CC1c1cc(F)cc(F)c1OCc1cccnc1F)N1CCC2(CCNC2)CC1` (configuration not stated): the remaining at 1 h in series [2] came to 73%; in series [4], 56%; in [5] it was 44%. The compound further displayed an inhibition at 2 min, 10 µM on hERG (KCNH2) of 10%.
For `O=C(CNC1CC1c1cc(F)cc(F)c1OCc1cccnc1F)N1CCC(N2CC3CCC(C2)O3)CC1` (configuration not stated), in that order: 0%, 0%, 0% and 32%.
On hERG (KCNH2), `COCCN1CCN(C(=O)CNC2CC2c2cc(F)cc(F)c2OCc2ccnc(F)c2)CC1` (configuration not stated) had an inhibition at 2 min, 10 µM of 46%.
The compound `COCCN1CCN(C(=O)CNC2CC2c2cc(F)cc(F)c2OCCc2ccccc2)CC1` (configuration not stated) registered an inhibition at 2 min, 10 µM against hERG (KCNH2) of 76%.
What is called Tmax is the time from dosing to the highest level. The AUC(0-inf) is total exposure, with the tail of the curve extrapolated. Low readings indicate less exposure, high ones more exposure. The Cmax is the maximum level reached in the sampled fluid or tissue. What is called half-life is the time needed for the level to fall by half in the phase considered. A low value points to fast loss. As to `O=C(CN[C@H]1C[C@@H]1c1cc(F)cc(F)c1OCc1cccnc1F)N1CCC2(CCNC2)CC1`, the Ki in [1] and in series [3] was > 250 µM each time. The results for the remaining at 1 h in series [2], in series [4] and in series [5] were 62%, 62% and 38%, respectively. Further, the Tmax in series [6] came to 30 min. Moreover, the AUC(0-inf) in series [7] amounted to 5.09 µM·h. The same compound gave a Cmax in [8] of 3030 nM. The compound further showed a half-life in [9] of 234 min.
On hERG (KCNH2), `CN1CCN(C(=O)CNC2CC2c2cc(F)cc(F)c2OCc2ccccc2)CC1` (racemic) had an inhibition at 2 min, 10 µM of 51%. Further, in series [6], the Tmax was determined as 15 min. In series [7], this compound displayed an AUC(0-inf) of 0.98 µM·h. Moreover, the Cmax in series [8] was found to be 960 nM. This compound gave a half-life in [9] of 57 min.
